Results reported in ChEMBL document CHEMBL1141826, “From a phagostimulant natural product to semisynthetic antifeedants against Spodoptera littoralis larvae: chemical transformations of the neoclerodane diterpenoid scutegalin B” (J Nat Prod, 1999).

What was measured:
[1] = tested on: Spodoptera littoralis; test: Phagostimulant activity against sixth stadium larvae of Spodoptera littoralis assessed as antifeedant index at 100 ppm after 16 hrs; format: functional
Summary of the method: (§1)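 Choice test: sixth-stadium larvae were starved 4 h and each placed in a Petri dish with two sucrose-treated glass-fiber disks (100 μL 0.05 M, 2.1 cm), one a control and one carrying compound at 100 ppm. Disks were reweighed, and index = [(C−T)/(C+T)]×100 from weights eaten. Negative values mean phagostimulation. 10 replications; Wilcoxon signed-ranks test, P<0.05.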

[2] = tested on: Spodoptera littoralis; test: Antifeedant activity against sixth stadium larvae of Spodoptera littoralis assessed as antifeedant index at 100 ppm after 16 hrs; format: functional; summary of the method: as §1
[3] = tested on: Spodoptera littoralis; test: Antifeedant activity against sixth stadium larvae of Spodoptera littoralis after 16 hrs; format: functional, organism-based
Summary of the method: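 No-choice feeding test: glass-fiber disks (2.1 cm) made palatable with 100 μL 0.05 M sucrose, then treated with 100 μL of test solution at 1, 10, 100 or 1000 ppm and offered to S. littoralis larvae. Ended at 16 h, when 50% of control disks were consumed. Disks were reweighed, and EC50 for 50% reduction in feeding was estimated relative to the sucrose control. 10 replications per concentration.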

Row | Structure (SMILES) | Activity [1] [%] | Activity [2] [%] | EC50 [3] [ppm]
1 | CC(=O)OCC[C@H](CC[C@@]1(C)[C@H](C)[C@@H](OC(C)=O)[C@H](OC(C)=O)[C@]23[C@@H]1C[C@H](C[C@]21CO1)O[C@@H]3O)COC(C)=O | -38.8 | – | –
2 | CC(=O)OCC[C@H](CC[C@@]1(C)[C@H](C)[C@@H](OC(C)=O)[C@H](OC(C)=O)[C@]23C(=O)O[C@H](C[C@H]12)C[C@]31CO1)COC(C)=O | -27.4 | – | –
3 | C/C=C(\C)C(=O)O[C@H]1O[C@@H]2C[C@@H]3[C@@](C)(CC[C@@H](CCOC(C)=O)COC(C)=O)[C@H](C)[C@@H](OC(C)=O)[C@H](OC(C)=O)[C@]13[C@@]1(CO1)C2 | -0.4 | – | –
4 | CC(=O)O[C@@H]1C[C@@H]2[C@@](C)(CC[C@H]3CCOC3=O)[C@H](C)[C@@H](OC(C)=O)[C@H](OC(C)=O)[C@@]2(C=O)[C@@]2(CO2)C1 | – | 17.2 | –
5 | CO[C@H]1O[C@@H]2C[C@@H]3[C@@](C)(CC[C@H]4CCOC4=O)[C@H](C)[C@@H](OC(C)=O)[C@H](OC(C)=O)[C@]13[C@@]1(CO1)C2 | -29.5 | – | –
6 | CC(=O)O[C@@H]1[C@@H](C)[C@](C)(CC[C@H]2CCOC2=O)[C@H]2C[C@@H]3C[C@]4(CO4)[C@]2([C@@H](O)O3)[C@H]1O | – | 67 | 51
7 | CC(=O)O[C@H]1C(=O)[C@@H](C)[C@](C)(CC[C@H]2CCOC2=O)[C@H]2C[C@@H]3C[C@]4(CO4)[C@@]21C(=O)O3 | – | 44.1 | > 1000
8 | CC(=O)O[C@@H]1[C@@H](C)[C@](C)(CC[C@H]2CCOC2=O)[C@H]2C[C@@H]3C[C@]4(CO4)[C@]2([C@@H](OC(=O)C(C)C)O3)[C@H]1O | – | 37.5 | > 1000
9 | C/C=C(\C)C(=O)O[C@H]1O[C@@H]2C[C@@H]3[C@@](C)(CC[C@H]4CCOC4=O)[C@H](C)C(=O)[C@H](OC(C)=O)[C@]13[C@@]1(CO1)C2 | – | 36.5 | 350
10 | CC(=O)O[C@@H]1[C@@H](C)[C@](C)(CC[C@H]2CCOC2=O)[C@H]2C[C@@H](OC(=O)C(C)C)C[C@]3(CO3)[C@]2(C=O)[C@H]1OC(C)=O | -10 | – | –
11 | C/C=C(\C)C(=O)O[C@H]1O[C@@H]2C[C@@H]3[C@@](C)(CC[C@H](CO)CCO)[C@H](C)[C@@H](OC(C)=O)[C@H](OC(C)=O)[C@]13[C@@]1(CO1)C2 | – | 18.8 | –
12 | C/C=C(\C)C(=O)O[C@H]1O[C@@H]2C[C@@H]3[C@@](C)(CC[C@H]4CCOC4=O)[C@H](C)[C@@H](O)[C@H](OC(C)=O)[C@]13[C@@]1(CO1)C2 | – | 29.3 | > 1000
13 | C/C=C(\C)C(=O)O[C@H]1O[C@@H]2C[C@@H]3[C@@](C)(CC[C@H]4CCOC4=O)[C@H](C)[C@@H](OC(C)=O)[C@H](O)[C@]13[C@@]1(CO1)C2 | – | 18.6 | > 1000
14 | CC(=O)O[C@@H]1[C@@H](C)[C@](C)(CC[C@H]2CCOC2=O)[C@H]2C[C@@H]3C[C@]4(CO4)[C@]2([C@@H](O)O3)[C@H]1OC(C)=O | – | 34 | > 1000
15 | CC(=O)OC1O[C@@H]2C[C@@H]3[C@@](C)([C@@H]4C[C@H]5C=CO[C@H]5O4)[C@H](C)C[C@H](OC(C)=O)[C@]13[C@@]1(CO1)C2 (some centres not stated) [JODRELLIN A] | – | 92 | –
16 | CC(=O)O[C@H]1C[C@@H](C)[C@](C)([C@@H]2C[C@H]3C=CO[C@H]3O2)[C@H]2C[C@@H]3C[C@]4(CO4)[C@]12C(OC(=O)C(C)C)O3 (some centres not stated) [JODRELLIN B] | – | 100 | –
17 | C/C=C(\C)C(=O)O[C@H]1C[C@H](C)[C@](C)([C@@H](O)CC2=CC(=O)OC2)[C@H]2CCC[C@]3(CO3)[C@]12COC(C)=O [SCUTALPIN C] | – | 96.8 | < 1
18 | C/C=C(\C)C(=O)O[C@H]1O[C@@H]2C[C@@H]3[C@@](C)(CC[C@H]4CCO[C@H]4O)[C@H](C)[C@@H](O)[C@H](OC(C)=O)[C@]13[C@@]1(CO1)C2 [SCUTEGALIN B] | -27 | – | 870
